MEKK2mut PB1 HTS: MEK5 binding signal on mutant MEKK2 PB1, primary screen, biochemical, multiplex bead flow cytometry, Alexa488-MEK5 | AID 1530, 2009 | hit rate 0.35% among 290,000 | Alexa488-MEK5 binding to MEKK2 mutant | percent response, % at 10 µM; in the data active = percent response above about 24%, passing the limit was not always enough
T cruzi inh: inhibitors of intracellular T. cruzi growth, primary screen, luminescence, NIH3T3 host cells; T. cruzi beta-gal in NIH3T3, 90 h; inhibition, % (no concentration beside the values); hit rate 1.4% among 300,000; AID 1885, 2009;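 active = mean inhibition across valid replicates above about 55%, limit read from the data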;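 note: signal also drops with host cell toxicity which is not excluded here; 0% = plate median of DMSO wells and 100% = zero luminescence signal; higher percent means less beta-gal luminescence so fewer parasites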
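Read-out: Parasite load inhibition, % | Test system: Mouse NIH/3T3 fibroblasts infected with β-gal-expressing T. cruzi Tulahuen C4 | Amount: 5,000 cells/well | Medium: DMEM, 2% fetal bovine serum | Signal: GalScreen β-gal luminescence, detergent lysis, 60 min | Timing: 3 h attach, ≥90 h co-culture | Also added: Tulahuen C4 trypomastigotes, 5000/well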
MEKK2wt PB1 HTS: modulators of MEK5 binding to wildtype MEKK2, primary screen, biochemical, multiplex bead flow cytometry, Alexa488-MEK5; Alexa488-MEK5 binding to MEKK2 WT; actives lie on both sides; binding response (% of control), % at 10 µM; hit rate 1.1% among 290,000; in the data active = binding response below about 67% or above about 130%
MEKK3 PB1 HTS: modulators of MEKK3-MEK5 PB1 binding, primary screen, biochemical, wildtype MEKK3, multiplex bead flow cytometry, Alexa488-MEK5 | binding response (% of control), % at 10 µM | bead-based flow cytometry, Alexa488-MEK5 binding to MEKK3; actives lie on both sides; 0 = blocked by unlabeled MEK5, 100 = vehicle | Mitogen-activated protein kinase kinase kinase 3 (Homo sapiens), Q99759 | hit rate 1.4% among 290,000 | AID 1529, 2009;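 active = binding response more than 3 SD above or below the average of its plate-row segment, actives on both sides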;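 note: Alexa488 bead fluorescence after subtracting the streptavidin-only scavenger bead signal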
HCV NS3 hel inh: inhibitors of HCV NS3 helicase, primary screen, biochemical, Cy5 molecular beacon fluorescence; hit rate 0.56% among 290,000; NS3 helicase DNA unwinding; Hepatitis C virus NS3 helicase; AID 1800, 2009; inhibition, % at 10.9 µM;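 active = inhibition above the mean of all tested compounds plus 3 SD, set per campaign, cut at about 35% in these data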;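 note: 0% = DMSO wells and 100% = thioflavine S control wells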
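Assay system – hepatitis C virus NS3 helicase domain fragment enzyme · Buffer or medium – MOPS pH 6.5, MgCl2, DTT, Tween20, BSA · Reagent – Cy5/quencher beacon DNA duplex and ATP to start · Compound – single 10.9 µM dose · Timing – 1 h at 25 °C · Technique – Cy5 beacon fluorescence read at start and 1 h · Measure – % inhibition of unwinding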
DNA FID counter: compounds displacing fluorescent DNA intercalator, primary screen, artefact control for HCV NS3 helicase inhibitor project, biochemical, FID fluorescence; DNA fluorescent intercalator displacement; inhibition, % at 7.9 µM; hit rate 0.17% among 290,000; AID 1845, 2009; in the data active = inhibition above about 37%;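 note: 0% = vehicle and 100% = reference compound; higher means more ethidium bromide displaced from hairpin DNA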
* = called active by the depositor; . = no result shown; [ ] = remark or other dose. The list is not random: actives were taken first. Their share in the collection is about 4.1%.

SMILES	MEKK2mut PB1 HTS	T cruzi inh	MEKK2wt PB1 HTS	MEKK3 PB1 HTS	HCV NS3 hel inh	DNA FID counter
CCN(CC)CCNC(=S)Nc1ccc2nc(N3CCOCC3)cc(C)c2c1	9.0	-12.5	108.0	103.0	10.8	14.5
COc1ccc(C2CC(=O)C3=C(C2)Nc2ncnn2C3c2ccccc2C)c(OC)c1 (configuration not stated)	-5.0	61.3*	89.0	95.0	-6.8	-8.3
Clc1cccc(Cl)c1CSc1nnc([C@@H]2CCCN2)o1	8.0	-1.9	99.0	104.0	4.2	-4.2
Cc1nnc(NC(=O)c2nn(CC(C)C)c(=O)c3ccccc23)s1	-2.0	3.2	107.0	99.0	-0.8	-22.4
COc1cc(C2Nc3cccc4cccc(c34)N2)ccc1O	-2.0	-0.3	98.0	97.0	19.1	5.2
COc1cccc(/C=C2/Sc3ccc(C(=O)NCCCN4CCCC4)cc3NC2=O)c1	21.0	30.9	167.0*	109.0	-39.8	25.3
COc1cc(C(CCN2CCN(c3ccccc3)CC2)c2c(OC)cc(OC)c3c(C)cc(=O)oc23)cc(OC)c1OC (configuration not stated)	12.0	32.0	101.0	108.0	.	.
CCN1CCCC1CNC(=O)c1ccc2c(c1)NC(=O)/C(=C\c1ccc(C)cc1)S2 (configuration not stated)	43.0*	17.9	194.0*	106.0	-84.7	8.6
C/C(=N\NC(=O)c1ccc(Br)cc1)C1C(=O)c2ccccc2C1=O	3.0	1.1	105.0	103.0	8.1	-7.7
CC[n+]1ccccc1/C=C1\Sc2ccc(C)cc2N1C	-1.0	62.5*	107.0	101.0	13.1	-1.1
COc1ccc(C2c3c(ccc4ccccc34)Oc3ncn4nc(-c5ccco5)nc4c32)cc1 (configuration not stated)	1.0	26.8	106.0	126.0	-1.1	1.7
CCCn1nc(C(=O)Nc2nnc(CC)s2)c2ccccc2c1=O	7.0	2.2	-5.0*	98.0	-0.2	-23.1
CN(Cc1nc(Cc2ccccc2F)no1)Cc1cccc2ncccc12	-7.0	-19.7	101.0	110.0	-10.0	-31.0
O=C(NC1(C(F)(F)F)N=C(c2ccccc2)NC1=O)c1ccccc1 (configuration not stated)	-1.0	-7.8	98.0	99.0	-0.6	3.5
Nc1nonc1C(=O)NCCNCc1cc(Br)ccc1OCc1ccccc1F	-1.0	29.0	113.0	81.0	-84.2	39.7*
COCCOC(=O)C1=C(C)NC(C)=C(C(=O)OC(C)C)C1c1cccc([N+](=O)[O-])c1 (configuration not stated)	-4.0	62.0*	96.0	95.0	-18.7	-31.6
Cc1ccc(NS(=O)(=O)c2c(C)[nH]c(C)c2C(=O)N2CCCCC2)c(Br)c1	4.0	11.4	105.0	103.0	-1.3	-43.7
CC(=O)NS(=O)(=O)c1ccc(NC(=O)c2cc(-c3ccc(C)cc3)nc3ccccc23)cc1	5.0	-20.6	94.0	105.0	12.0	-27.7
Cc1ccc2c(c1)c1c(n2CC(O)CN2CCC(C)CC2)CCCC1 (configuration not stated)	21.0	29.9	125.0	102.0	-65.8	21.6
Clc1ccc(OCCCCCN2CCCC2)c(Br)c1	5.0	68.0*	97.0	106.0	-19.0	14.1
CCCn1c(NC(=O)c2ccc([N+](=O)[O-])o2)nc2ccccc21	.	57.8*	.	.	.	.
Nc1c(-c2ccccc2)c(CSc2nc3ccccc3[nH]2)nn1-c1ccc(Cl)cc1	-1.0	64.1*	103.0	98.0	10.2	-17.0
COc1ccc2sc(N(CCCN(C)C)C(=O)c3ccc(S(=O)(=O)N4CCCC4)cc3)nc2c1	.	44.5	.	.	.	.
CC1(C)CC(=O)C2=C(C1)N(Cc1ccco1)C(=O)C2(NC(=O)c1cccnc1)C(F)(F)F (configuration not stated)	-15.0	-9.1	66.0	56.0*[inhibitor]	2.0	-6.9

Screens from PubChem BioAssay.
